Reference: ChEMBL document CHEMBL4622843, “Synthesis, state-of-the-art NMR-binding and molecular modeling study of new benzimidazole core derivatives as Pin1 inhibitors: Targeting breast cancer” (Bioorg Med Chem, 2020)
pIC50: −log10 of the molar value. Active and inactive are the calls of the source. The calls are words filed in the database; no cut-off is given here.

Legend:
[1] = system: MCF7; assay: Cytotoxicity against human MCF7 cells assessed as reduction in cell viability after 24 hrs by MTT assay; type: functional, cell-based; conditions: MCF7, 24 h
[2] = target: Peptidyl-prolyl cis-trans isomerase NIMA-interacting 1 (Homo sapiens) (UniProt Q13526); assay: Binding affinity to recombinant human 15N-labelled N-terminal 6His-tagged Pin1 expressed in Escherichia coli BL21 (DE3) cells at 1:10 ratio of protein to compound by 2D 15N-1H HSQC NMR spectroscopy
Sequence of Peptidyl-prolyl cis-trans isomerase NIMA-interacting 1 (Homo sapiens) (Q13526 whole entry): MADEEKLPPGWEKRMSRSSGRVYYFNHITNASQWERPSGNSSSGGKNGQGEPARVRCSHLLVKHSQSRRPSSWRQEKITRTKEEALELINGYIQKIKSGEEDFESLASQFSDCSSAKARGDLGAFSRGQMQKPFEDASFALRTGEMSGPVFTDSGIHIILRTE
Procedure, shortened: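 Pin1 and compound at a 1:10 protein:compound ratio, compound partially dissolved in 95% buffer/5% DMSO. A reference HSQC spectrum was recorded with DMSO only and compared with ligand-containing spectra.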

[3] = Solubility of the compound in 95% PBS buffer/5% DMSO; type: physicochemical
[4] = system: MCF7; assay: Induction of apoptosis in human MCF7 cells assessed as early apoptotic cells at 10 mg/ml after 24 hrs by AnnexinV-FITC/propidium iodide staining based flow cytometry analysis (reference value: 0.41%); type: functional
[5] = system: MCF7; assay: Induction of apoptosis in human MCF7 cells assessed as late apoptotic cells at 10 mg/ml after 24 hrs by AnnexinV-FITC/propidium iodide staining based flow cytometry analysis (reference value: 0.19%); type: functional
[6] = system: MCF7; assay: Induction of apoptosis in human MCF7 cells assessed as necrotic cells at 10 mg/ml after 24 hrs by AnnexinV-FITC/propidium iodide staining based flow cytometry analysis (reference value: 0.44%); type: functional
[7] = system: MCF7; assay: Cell cycle arrest in human MCF7 cells assessed as accumulation at G0/G1 phase at 10 mg/ml after 24 hrs by Annexin V-FITC/propidium iodide staining based flow cytometry (reference value: 56.38%); type: functional
[8] = system: MCF7; assay: Cell cycle arrest in human MCF7 cells assessed as accumulation at S phase at 10 mg/ml after 24 hrs by Annexin V-FITC/propidium iodide staining based flow cytometry (reference value: 38.15%); type: functional
[9] = system: MCF7; assay: Cell cycle arrest in human MCF7 cells assessed as accumulation at G2/M phase at 10 mg/ml after 24 hrs by Annexin V-FITC/propidium iodide staining based flow cytometry (reference value: 5.47%); type: functional
[10] = system: MCF7; assay: Cell cycle arrest in human MCF7 cells assessed as accumulation at PreG1 phase at 10 mg/ml after 24 hrs by Annexin V-FITC/propidium iodide staining based flow cytometry (reference value: 1.04%); type: functional

Row | Compound | pIC50 [1] | other results
1 | CN1CCN(CCCSc2nc3ccccc3[nH]2)CC1 | 4.11 | –
2 | CCN(CC)C(=S)SCc1nc2cc(Cl)c(Cl)cc2[nH]1 | 4.90 | –
3 | CCOc1ccccc1N1CCN(C(=S)SCc2nc3cc(Cl)c(Cl)cc3[nH]2)CC1 | 4.79 | –
4 | COc1ccc(N2CCN(C(=S)SCc3nc4cc(C)c(C)cc4[nH]3)CC2)cc1 | 4.34 | –
5 | c1ccc2[nH]c(SCCCN3CCNCC3)nc2c1 | 4.04 | –
6 | COc1ccc(N2CCN(CCCSc3nc4cc(Cl)ccc4[nH]3)CC2)cc1 | 4.41 | –
7 | COc1ccc(N2CCN(CCCSc3nc4ccccc4[nH]3)CC2)cc1 | 5.16 | Activity [2]: Active; solubility [3]: Soluble
8 | CCOc1ccccc1N1CCN(CCCSc2nc3ccccc3[nH]2)CC1 | 4.49 | –
9 | c1ccc2[nH]c(SCCCN3CCOCC3)nc2c1 | 4.08 | –
10 | Clc1cccc(N2CCN(CCCSc3nc4cc(Cl)ccc4[nH]3)CC2)c1 | 4.21 | –
11 | CCOc1ccccc1N1CCN(C(=S)SCc2nc3cc(C)c(C)cc3[nH]2)CC1 | 5.25 | Activity [4]: 7.36%; Activity [5]: 17.01%; Activity [6]: 2.91%; Activity [7]: 39.72%; Activity [8]: 32.42%; Activity [9]: 27.86%; Activity [10]: 27.28%
12 | COc1ccc(N2CCN(C(=S)SCc3nc4cc(Cl)c(Cl)cc4[nH]3)CC2)cc1 | 4.70 | –
13 | Cc1cc2nc(CSC(=S)N3CCCCC3)[nH]c2cc1C | 5.02 | Activity [2]: Active; solubility [3]: Soluble
14 | Clc1cccc(N2CCN(CCCSc3nc4ccccc4[nH]3)CC2)c1 | 4.26 | –
15 | CCOc1ccccc1N1CCN(CCCSc2nc3cc(Cl)ccc3[nH]2)CC1 | 4.56 | –
16 | CN1CCN(C(=S)SCc2nc3cc(Cl)c(Cl)cc3[nH]2)CC1 | 4.52 | –
17 | ClCCCSc1nc2cc(Cl)ccc2[nH]1 | 4.62 | –
18 | CN1CCN(CCCSc2nc3cc(Cl)ccc3[nH]2)CC1 | 4.86 | –
19 | S=C(SCc1nc2cc(Cl)c(Cl)cc2[nH]1)N1CCCCC1 | 4.37 | –
20 | S=C(SCc1nc2cc(Cl)c(Cl)cc2[nH]1)N1CCOCC1 | 5.24 | Activity [2]: Active; solubility [3]: Soluble
